# This is a sample that favours compounds with a hit; in the whole collection about 3.3% have one here.
# UHRF1 binding = UHRF1 methyl-DNA binding inhibition; UHRF1 binding to methylated oligo, TR-FRET; inhibition, % at 4.4 µM; actives 0.75% (n = 370,000); AID 687016; in the data active means inhibition above about 21%;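 further: UHRF1 SRA domain binding a hemimethylated CpG hairpin DNA probe; 0% = median of test compound wells and 100% = reference inhibitor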
# TDP2 inh = TDP2 (human) inhibition, absorbance primary screen; AID 720702; actives 0.34% (n = 370,000); recombinant TDP2, T5PNP hydrolysis, p-nitrophenol absorbance 415 nm; O95551; inhibition, % at 12.8 µM;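 active means inhibition above the mean of all tested compounds plus 3 SD, set per campaign, cut at about 25% in these data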;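 further: 0% = DMSO with enzyme and 100% = buffer with substrate but no TDP2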
#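 Evaluation: % inhibition relative to enzyme-containing and enzyme-free wells. Material: recombinant human TDP2. Benchmarks: enzyme-free and DMSO wells. Timing: enzyme reaction with compound for 2 h at 37 °C. Compound dosing: 12.8 µM only. Measured by: p-Nitrophenol epi absorbance. Reagent: T5PNP substrate at 5 mM, a TopII-DNA adduct mimic. Replication: single well per compound.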
# SIAE primary = inhibitors of human sialic acid acetylesterase SIAE. actives 0.69% (n = 370,000). inhibition, % at 9.66 µM. Q9HAT2. SIAE FP-Rh probe binding, fluorescence polarization. AID 1053197;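 active means inhibition above a cutoff: mean of compounds within the control limits plus 3 SD of those, cut at about 17% in these data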;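 further: 0% = plate median of compound wells and 100% = probe without SIAE protein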
# MBD2 inh = MBD2-methylated oligo binding inhibition; Q9UBB5; TR-FRET, MBD2 binding to methylated oligonucleotide; inhibition, % at 4.4 µM; actives 0.31% (n = 370,000); AID 686964; in the data active means inhibition above about 13%
# Target sequence (Q9UBB5 whole entry, looked up): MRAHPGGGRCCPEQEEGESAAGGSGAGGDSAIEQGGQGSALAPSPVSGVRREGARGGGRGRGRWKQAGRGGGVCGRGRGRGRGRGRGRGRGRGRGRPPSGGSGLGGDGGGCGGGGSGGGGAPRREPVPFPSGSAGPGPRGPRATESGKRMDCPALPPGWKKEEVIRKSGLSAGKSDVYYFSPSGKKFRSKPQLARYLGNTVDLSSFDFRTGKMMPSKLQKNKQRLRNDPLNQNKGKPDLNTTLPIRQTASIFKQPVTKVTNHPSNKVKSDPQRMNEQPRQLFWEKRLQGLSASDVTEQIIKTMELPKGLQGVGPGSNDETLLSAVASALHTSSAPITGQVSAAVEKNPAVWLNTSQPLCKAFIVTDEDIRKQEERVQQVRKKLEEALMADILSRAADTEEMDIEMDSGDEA
# PRMT1 inh = PRMT1 (human) inhibition, primary screen; recombinant PRMT1, activity-based probe fluorescence polarization; inhibition, % at 2.79 µM; actives 1.3% (n = 370,000);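 active means inhibition above about 21% made by adding two undisclosed values, limit read from the data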
# LEDGF integ inh = blocks HIV-1 LEDGF/p75-dependent DNA integration; TR-FRET IN-LEDGF/p75 DNA integration, Eu/Cy5; inhibition, % at 3.7 µM; actives 0.64% (n = 370,000); AID 743269;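 active means inhibition above the screen-wide mean plus 3 SD, cut at about 13% in these data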;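 further: signal is the Cy5 over europium emission ratio at 671 and 618 nm; 0% = plate median of compound wells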
# * hit, by the source's call.
SMILES,UHRF1 binding,TDP2 inh,SIAE primary,MBD2 inh,PRMT1 inh,LEDGF integ inh
Cc1ccc(SCCNC(=O)/C=C/c2ccccc2Cl)cc1,27.4*,-19.9,-6.2,7.8,5.8,-2.7
Cc1ccc(NC(=S)N(CCCN2CCN(C)CC2)Cc2cccs2)cc1C,-2.0,1.3,16.6,-1.4,-4.5,-3.3
O=[N+]([O-])c1ccc(C2CC(c3ccccc3)=Nc3ccccc3S2)cc1 (stereo not given),3.0,-23.4,4.6,-0.6,78.6*,-1.3
O=C1N(CCCO)CCC12CCC(c1ccccc1)CC2 (stereo not given),-0.8,-0.6,-1.6,0.8,-2.2,-4.9
CCCCC1(C)OC(=O)C(=Cc2ccc(-c3ccc(Cl)c(C(=O)O)c3)o2)C(=O)O1 (stereo not given),9.7,-12.6,-2.6,4.0,7.1,2.2
CC(C)(C)c1ccc(OCCCN2CCCC2)cc1,24.4*,-11.8,0.4,3.2,8.2,-0.9
C=CCN1C(=O)c2[nH]nc(-c3ccccc3)c2C1c1ccc(C)cc1 (stereo not given),1.2,-1.5,-1.9,1.2,0.5,-0.5
N#C/C(=C/c1ccc(N2CCCCC2)o1)C(=O)Nc1ccc(Cl)cc1,54.2*,-3.1,-0.1,-2.6,-33.5,2.2
Cc1ccc(N2C(=O)[C@@H]3[C@H](C2=O)C2c4ccccc4C=CN2[C@@H]3C(=O)c2ccco2)c(C)c1 (stereo not given in full),-6.6,26.4*,-2.5,-6.7,11.9,9.9
CCc1sc(C(=O)NCCc2ccc(S(N)(=O)=O)cc2)cc1Br,21.1*,-10.1,-7.5,4.8,0.0,2.9
Cc1onc(C(=O)N2CCN(C(c3ccc(F)cc3)c3ccc(F)cc3)CC2)c1[N+](=O)[O-],1.1,-0.1,2.2,-1.2,-0.1,1.5
COc1ccc(N2CCN(CCCNC(=O)COc3ccc(C)cc3)CC2)cc1,-0.9,3.5,3.0,-5.2,4.8,0.8
Cc1nnc(SCC(C)C)[nH]c1=O,21.6*,6.8,-0.4,-4.6,-0.3,2.0
CCCCN(Cc1cc2cc(OC)ccc2[nH]c1=O)C(=O)c1ccco1,3.3,-9.6,-2.0,6.1,24.4*,-3.9
O=C(Nc1ccc(N2CCN(c3ccc(O)cc3)CC2)cc1)Oc1ccccc1,-2.3,-0.8,7.4,4.9,6.0,2.8
Oc1c(C=NCc2ccncc2)sc2ccccc12,-2.9,0.0,-16.8,-0.5,62.9*,-5.0
CCOc1ccccc1N1CCN(C(=O)[C@@H]2CCCN2C2=NS(=O)(=O)c3ccccc32)CC1,40.4*,4.3,1.8,4.1,3.6,-5.2
COC(=O)C[C@@H]1CC[C@@H]2[C@H](COc3ccc(NC(=O)c4cccc(OC)c4)cc3C(=O)N2C)O1,-0.8,-5.5,-2.8,-8.1,3.3,-1.7
Cc1cc(Br)cc(Cl)c1OCC(=O)N1CCN(C(=O)c2ccco2)CC1,-0.6,3.8,2.6,0.6,2.6,-10.4
CCOc1ccccc1N(CC(=O)N(C)Cc1ccccc1)S(=O)(=O)c1ccccc1,22.6*,7.5,-2.4,7.3,-3.2,4.3
CC(=O)N1CC[n+]2c(-c3ccc(Cl)cc3)csc21,0.6,-6.0,-6.6,-0.3,78.4*,-1.9
S=c1[nH]nc(-c2ccco2)n1/N=C/c1ccc(Cl)cc1Cl,-2.2,5.4,1.8,-1.0,22.2*,0.8
Oc1ccc2oc3c(c2c1C=NCc1ccncc1)CCCC3,-3.2,-5.2,14.6,-7.4,2.5,-7.6
O=C(CN1CCN(c2ccc(F)cc2)CC1)Nc1ccc(F)c(F)c1,17.8,-9.9,2.2,4.1,0.2,2.6
COc1ccc2c(ccc[n+]2CC(=O)c2ccccc2)c1,-2.0,16.4,0.9,1.9,-0.8,-3.5
O=C(CNC(=O)c1ccc(Cl)cc1)OCc1nc2ccccc2s1,25.2*,3.5,8.6,3.9,2.0,-1.0
CCOC1=C2CN(S(=O)(=O)c3ccc(C)cc3)[C@H](c3ccccc3)C[C@@H]2N(S(C)(=O)=O)[C@H](c2ccccc2)C1,27.7*,7.5,-1.3,-5.5,0.1,1.0
